# Laboratory results as given in ChEMBL document CHEMBL4689842, “EUbOPEN Chemogenomics Library wave 1” (2021).
# Where “and” joins values, the source holds several entries; their conditions need not be identical. Identical values can stand only once.
# System: Fibroblast
# Assay: Multiplex assay against human fibroblast
# Format: toxicity, cell-based
# Outline: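 Live cells were stained at seeding with Hoechst33342, BioTracker Green Microtubule Cytoskeleton Dye, MitoTracker Red and Annexin V Alexa Fluor 680. Following compound addition, they were imaged on a CQ1 microscope at 37°C and 5% CO2 and gated by CellPathfinder machine learning into Hoechst high-intensity objects or normal cells, with normal cells split into healthy, pyknosed or fragmented nuclei and pyknosed cells into mitotic or apoptotic. Tubulin, mitochondrial-mass and membrane-permeability phenotypes are per cents of healthy-nucleus cells.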
# [1] = 12 h, 10 µM, compound concentration 10 uM, replicate 1
# [2] = 12 h, 10 µM, compound concentration 10 uM, replicate 2
# [3] = 24 h, 10 µM, compound concentration 10 uM, replicate 1
# [4] = 24 h, 10 µM, compound concentration 10 uM, replicate 2
# [5] = 12 h, 1 µM, compound concentration 1 uM, replicate 1
# [6] = 12 h, 1 µM, compound concentration 1 uM, replicate 2
# [7] = 24 h, 1 µM, compound concentration 1 uM, replicate 1
# [8] = 24 h, 1 µM, compound concentration 1 uM, replicate 2
smiles,measurement,setting,value
CCN(CC)S(=O)(=O)Nc1cccc(-c2ccc3c(NC(=O)C4CC4)n[nH]c3c2)c1,Population Apoptotic (%),[1],81%
same,Population Fragmented Nuclei (%),[1],23% and 19%
same,Population Healthy Nuclei (%),[1],64% and 56%
same,Population Hoechst High Intensity Objects (%),[1],13% and 11%
same,Population Membrane Permeable-Phenotype (%),[1],9% and 5%
same,Population Mitochondria Different-Phenotype (%),[1],2% and 6%
same,Population Mitotic Cells (%),[1],18%
same,Population Normal (%),[1],86% and 88%
same,Population Pyknosed Nuclei (%),[1],11% and 23%
same,Population Tubulin-Different-Phenotype (%),[1],5% and 7%
same,Total Cell Count,[1],220 and 309
same,Population Apoptotic (%),[2],66% and 40%
same,Population Fragmented Nuclei (%),[2],72% and 55%
same,Population Healthy Nuclei (%),[2],17% and 34%
same,Population Hoechst High Intensity Objects (%),[2],48% and 35%
same,Population Membrane Permeable-Phenotype (%),[2],20% and 11%
same,Population Mitotic Cells (%),[2],33% and 60%
same,Population Normal (%),[2],51% and 65%
same,Population Pyknosed Nuclei (%),[2],10% and 9%
same,Population Tubulin-Different-Phenotype (%),[2],20% and 11%
same,Total Cell Count,[2],56 and 80
same,Population Apoptotic (%),[3],77% and 62%
same,Population Fragmented Nuclei (%),[3],22% and 19%
same,Population Healthy Nuclei (%),[3],66% and 62%
same,Population Hoechst High Intensity Objects (%),[3],13% and 11%
same,Population Membrane Permeable-Phenotype (%),[3],6% and 4%
same,Population Mitochondria Different-Phenotype (%),[3],0% and 8%
same,Population Mitotic Cells (%),[3],22% and 38%
same,Population Normal (%),[3],86% and 88%
same,Population Pyknosed Nuclei (%),[3],10% and 18%
same,Population Tubulin-Different-Phenotype (%),[3],0% and 11%
same,Total Cell Count,[3],238 and 311
same,Population Fragmented Nuclei (%),[4],51% and 63%
same,Population Healthy Nuclei (%),[4],35% and 23%
same,Population Hoechst High Intensity Objects (%),[4],31% and 42%
same,Population Membrane Permeable-Phenotype (%),[4],10% and 28%
same,Population Normal (%),[4],68% and 57%
same,Population Pyknosed Nuclei (%),[4],12% and 13%
same,Total Cell Count,[4],79 and 52
COc1ccc(S(=O)(=O)N(CCO)c2ccccc2CN(C)C/C=C/c2ccc(Cl)cc2)cc1.O=P(O)(O)O,Population Fragmented Nuclei (%),[5],35%
same,Population Healthy Nuclei (%),[5],51%
same,Population Hoechst High Intensity Objects (%),[5],16%
same,Population Membrane Permeable-Phenotype (%),[5],12%
same,Population Mitochondria Different-Phenotype (%),[5],29%
same,Population Mitotic Cells (%),[5],19%
same,Population Normal (%),[5],83%
same,Population Pyknosed Nuclei (%),[5],13%
same,Population Tubulin-Different-Phenotype (%),[5],86%
same,Total Cell Count,[5],278
same,Population Apoptotic (%),[6],80%
same,Population Fragmented Nuclei (%),[6],56%
same,Population Healthy Nuclei (%),[6],33%
same,Population Hoechst High Intensity Objects (%),[6],33%
same,Population Membrane Permeable-Phenotype (%),[6],11%
same,Population Mitochondria Different-Phenotype (%),[6],88%
same,Population Mitotic Cells (%),[6],20%
same,Population Normal (%),[6],66%
same,Population Pyknosed Nuclei (%),[6],9%
same,Population Tubulin-Different-Phenotype (%),[6],94%
same,Total Cell Count,[6],77
same,Population Apoptotic (%),[1],75%
same,Population Fragmented Nuclei (%),[1],32%
same,Population Healthy Nuclei (%),[1],55%
same,Population Hoechst High Intensity Objects (%),[1],10%
same,Population Membrane Permeable-Phenotype (%),[1],14%
same,Population Mitochondria Different-Phenotype (%),[1],5%
same,Population Mitotic Cells (%),[1],25%
same,Population Normal (%),[1],89%
same,Population Pyknosed Nuclei (%),[1],12%
same,Population Tubulin-Different-Phenotype (%),[1],19%
same,Total Cell Count,[1],179
same,Population Apoptotic (%),[2],50%
same,Population Fragmented Nuclei (%),[2],61%
same,Population Healthy Nuclei (%),[2],34%
same,Population Hoechst High Intensity Objects (%),[2],44%
same,Population Membrane Permeable-Phenotype (%),[2],22%
same,Population Mitochondria Different-Phenotype (%),[2],22%
same,Population Mitotic Cells (%),[2],50%
same,Population Normal (%),[2],55%
same,Population Pyknosed Nuclei (%),[2],3%
same,Population Tubulin-Different-Phenotype (%),[2],55%
same,Total Cell Count,[2],94
same,Population Apoptotic (%),[7],80%
same,Population Fragmented Nuclei (%),[7],34%
same,Population Healthy Nuclei (%),[7],55%
same,Population Hoechst High Intensity Objects (%),[7],23%
same,Population Membrane Permeable-Phenotype (%),[7],5%
same,Population Mitochondria Different-Phenotype (%),[7],79%
same,Population Mitotic Cells (%),[7],20%
same,Population Normal (%),[7],76%
same,Population Pyknosed Nuclei (%),[7],9%
same,Population Tubulin-Different-Phenotype (%),[7],90%
same,Total Cell Count,[7],264
same,Population Apoptotic (%),[8],100%
same,Population Fragmented Nuclei (%),[8],48%
same,Population Healthy Nuclei (%),[8],38%
same,Population Hoechst High Intensity Objects (%),[8],37%
same,Population Membrane Permeable-Phenotype (%),[8],0%
same,Population Mitochondria Different-Phenotype (%),[8],100%
same,Population Mitotic Cells (%),[8],0%
same,Population Normal (%),[8],62%
same,Population Pyknosed Nuclei (%),[8],12%
same,Population Tubulin-Different-Phenotype (%),[8],88%
same,Total Cell Count,[8],75
same,Population Apoptotic (%),[3],69%
same,Population Fragmented Nuclei (%),[3],33%
same,Population Healthy Nuclei (%),[3],52%
same,Population Hoechst High Intensity Objects (%),[3],14%
same,Population Membrane Permeable-Phenotype (%),[3],8%
same,Population Mitochondria Different-Phenotype (%),[3],3%
same,Population Mitotic Cells (%),[3],30%
same,Population Normal (%),[3],85%
same,Population Pyknosed Nuclei (%),[3],14%
same,Population Tubulin-Different-Phenotype (%),[3],14%
same,Total Cell Count,[3],186
same,Population Apoptotic (%),[4],75%
same,Population Fragmented Nuclei (%),[4],71%
same,Population Healthy Nuclei (%),[4],20%
same,Population Hoechst High Intensity Objects (%),[4],44%
same,Population Membrane Permeable-Phenotype (%),[4],18%
same,Population Mitochondria Different-Phenotype (%),[4],18%
same,Population Mitotic Cells (%),[4],25%
same,Population Normal (%),[4],55%
same,Population Pyknosed Nuclei (%),[4],7%
same,Population Tubulin-Different-Phenotype (%),[4],36%
same,Total Cell Count,[4],95
C=CCn1c(=O)c2cnc(Nc3ccc(N4CCN(C)CC4)cc3)nc2n1-c1cccc(C(C)(C)O)n1 [ADAVOSERTIB],Population Apoptotic (%),[5],69%
same,Population Fragmented Nuclei (%),[5],28%
same,Population Healthy Nuclei (%),[5],62%
same,Population Hoechst High Intensity Objects (%),[5],15%
same,Population Membrane Permeable-Phenotype (%),[5],7%
same,Population Mitochondria Different-Phenotype (%),[5],4%
same,Population Mitotic Cells (%),[5],30%
same,Population Normal (%),[5],84%
same,Population Pyknosed Nuclei (%),[5],8%
same,Population Tubulin-Different-Phenotype (%),[5],6%
same,Total Cell Count,[5],178
same,Population Apoptotic (%),[6],50%
same,Population Fragmented Nuclei (%),[6],48%
same,Population Healthy Nuclei (%),[6],37%
same,Population Hoechst High Intensity Objects (%),[6],35%
same,Population Membrane Permeable-Phenotype (%),[6],9%
same,Population Mitochondria Different-Phenotype (%),[6],19%
same,Population Mitotic Cells (%),[6],50%
same,Population Normal (%),[6],64%
same,Population Pyknosed Nuclei (%),[6],14%
same,Population Tubulin-Different-Phenotype (%),[6],19%
same,Total Cell Count,[6],87
same,Population Apoptotic (%),[1],44%
same,Population Fragmented Nuclei (%),[1],29%
same,Population Healthy Nuclei (%),[1],46%
same,Population Hoechst High Intensity Objects (%),[1],14%
same,Population Membrane Permeable-Phenotype (%),[1],8%
same,Population Mitochondria Different-Phenotype (%),[1],5%
same,Population Mitotic Cells (%),[1],55%
same,Population Normal (%),[1],85%
same,Population Pyknosed Nuclei (%),[1],24%
same,Population Tubulin-Different-Phenotype (%),[1],23%
same,Total Cell Count,[1],218
same,Population Apoptotic (%),[2],75%
same,Population Fragmented Nuclei (%),[2],55%
same,Population Healthy Nuclei (%),[2],36%
same,Population Hoechst High Intensity Objects (%),[2],41%
same,Population Membrane Permeable-Phenotype (%),[2],17%
same,Population Mitochondria Different-Phenotype (%),[2],23%
same,Population Mitotic Cells (%),[2],25%
same,Population Normal (%),[2],58%
same,Population Pyknosed Nuclei (%),[2],8%
same,Population Tubulin-Different-Phenotype (%),[2],35%
same,Total Cell Count,[2],81
same,Population Apoptotic (%),[7],83%
same,Population Fragmented Nuclei (%),[7],27%
same,Population Healthy Nuclei (%),[7],60%
same,Population Hoechst High Intensity Objects (%),[7],18%
same,Population Membrane Permeable-Phenotype (%),[7],6%
same,Population Mitochondria Different-Phenotype (%),[7],9%
same,Population Mitotic Cells (%),[7],16%
same,Population Normal (%),[7],81%
same,Population Pyknosed Nuclei (%),[7],11%
same,Population Tubulin-Different-Phenotype (%),[7],7%
same,Total Cell Count,[7],187
same,Population Apoptotic (%),[8],25%
same,Population Fragmented Nuclei (%),[8],51%
same,Population Healthy Nuclei (%),[8],41%
same,Population Hoechst High Intensity Objects (%),[8],29%
same,Population Membrane Permeable-Phenotype (%),[8],4%
same,Population Mitochondria Different-Phenotype (%),[8],8%
same,Population Mitotic Cells (%),[8],75%
same,Population Normal (%),[8],70%
same,Population Pyknosed Nuclei (%),[8],6%
same,Population Tubulin-Different-Phenotype (%),[8],12%
same,Total Cell Count,[8],82
same,Population Apoptotic (%),[3],56%
same,Population Fragmented Nuclei (%),[3],30%
same,Population Healthy Nuclei (%),[3],47%
same,Population Hoechst High Intensity Objects (%),[3],20%
same,Population Membrane Permeable-Phenotype (%),[3],4%
same,Population Mitochondria Different-Phenotype (%),[3],10%
same,Population Mitotic Cells (%),[3],43%
same,Population Normal (%),[3],79%
same,Population Pyknosed Nuclei (%),[3],21%
same,Population Tubulin-Different-Phenotype (%),[3],21%
same,Total Cell Count,[3],241
same,Population Apoptotic (%),[4],100%
same,Population Fragmented Nuclei (%),[4],61%
same,Population Healthy Nuclei (%),[4],35%
same,Population Hoechst High Intensity Objects (%),[4],29%
same,Population Membrane Permeable-Phenotype (%),[4],9%
same,Population Mitochondria Different-Phenotype (%),[4],9%
same,Population Mitotic Cells (%),[4],0%
same,Population Normal (%),[4],70%
same,Population Pyknosed Nuclei (%),[4],3%
same,Population Tubulin-Different-Phenotype (%),[4],28%
same,Total Cell Count,[4],84
